# Published values pooled from the literature.
# Protocols differ between the studies behind these lines.
# HTR2B: 5-hydroxytryptamine receptor 2B (HTR2B, Homo sapiens, UniProt P41595)
# blaNDM-1: Metallo-beta-lactamase type 2 (blaNDM-1, Klebsiella pneumoniae, UniProt C7C422)
# HLA class I histocompatibility antigen, B alpha chain: HLA class I histocompatibility antigen, B alpha chain (Homo sapiens, UniProt P01889)
# dxs: 1-deoxy-D-xylulose-5-phosphate synthase (dxs, Deinococcus radiodurans, UniProt Q9RUB5)
Compound,target,observed,action,technique,pH,setting,IC50 [µM]
Ic1ccccc1CN[C@@H]1C2CCN(CC2)[C@@H]1C(c1ccccc1)c1ccccc1 (racemic),"Substance-P receptor (TACR1, Homo sapiens, UniProt P25103)",ligand displacement,,radioligand,,,0.00262
COc1cc(CC(C)N)c(OC)cc1I (racemic),HTR2B,ligand displacement,,radioligand,,,0.0031
CN(Cc1ccccc1)C(=O)Oc1nsnc1N1CCCCC1,"Fatty-acid amide hydrolase 1 (FAAH, Homo sapiens, UniProt O00519)",enzyme activity,inhibitor,,,cell membranes,0.0631
Cc1c2ccncc2c(C)c2c1[nH]c1ccccc12,blaNDM-1,enzyme activity,inhibitor,,,,> 30
CC(C)[C@H](NC(=O)[C@@H](NC(=O)[C@@H](NC(=O)[C@@H](NC(=O)[C@@H](NC(=O)[C@H](Cc1ccccc1)NC(=O)[C@H](CCC(=O)O)NC(=O)[C@@H](N)CC(=O)O)C(C)C)C(C)C)C(C)C)[C@@H](C)O)C(=O)O,"HLA class I histocompatibility antigen, B alpha chain",ligand displacement,,radioligand,,,52.8
CSCC[C@H](NC(=O)[C@H](C)NC(=O)[C@H](CC(C)C)NC(=O)[C@H](C)NC(=O)[C@H](Cc1c[nH]c2ccccc12)NC(=O)[C@H](C)NC(=O)[C@@H](NC(=O)[C@@H]1CCCN1C(=O)[C@H](CO)NC(=O)[C@H](CO)NC(=O)[C@@H](N)CO)C(C)C)C(=O)N[C@@H](CCCNC(=N)N)C(=O)O,dxs,enzyme activity,inhibitor,absorbance,,,9.5
C[C@H](N)[C@H](O)c1cccc(O)c1,HTR2B,calcium signal,antagonist,fluorescence,,,7.38
C[C@H](N)Cn1ncc2ccc3c(c21)CCCO3,"D(3) dopamine receptor (Drd3, Rattus norvegicus, UniProt P19020)",ligand displacement,,radioligand,,,7.2
OCCN(CCO)c1nc(N2CCCCC2)c2nc(N(CCO)CCO)nc(N3CCCCC3)c2n1,blaNDM-1,enzyme activity,inhibitor,,,,> 10
Fc1ccc(CC(c2ccccc2)N2CCCC2)cc1 (stereo not shown),"Sigma intracellular receptor 2 (Tmem97, Rattus norvegicus, UniProt Q5U3Y7)",ligand displacement,,radioligand,,,> 10
COCCn1c2nc(=O)n(-c3ccccc3)c(=O)c-2nc2ccccc21,"mRNA cap guanine-N(7) methyltransferase (RNMT, Homo sapiens, UniProt O43148)",enzyme activity,inhibitor,,,,35.5
CSCC[C@H](NC(=O)[C@H](CCC(N)=O)NC(=O)[C@H](C)NC(=O)[C@H](CO)NC(=O)[C@@H](N)CO)C(=O)N[C@@H](CC(N)=O)C(=O)N[C@@H](CC(C)C)C(=O)N[C@@H](CC(N)=O)C(=O)N[C@H](C(=O)N[C@@H](Cc1ccccc1)C(=O)N[C@@H](CC(C)C)C(=O)N[C@@H](CC(N)=O)C(=O)O)[C@@H](C)O,dxs,enzyme activity,inhibitor,absorbance,pH 7.6,,> 1000
CSCC[C@H](NC(=O)[C@H](Cc1c[nH]c2ccccc12)NC(=O)CNC(=O)[C@H](Cc1ccc(O)cc1)NC(=O)[C@H](C)NC(=O)[C@@H](CCC(=O)O)NC(=O)CN1CCN(CC(=O)O)CCN(CC(=O)O)CCN(CC(=O)O)CC1)C(=O)N[C@@H](CC(=O)O)C(=O)N(C)[C@@H](Cc1ccccc1)C(N)=O,"Gastrin/cholecystokinin type B receptor (CCKBR, Homo sapiens, UniProt P32239)",ligand displacement,,radioligand,,,0.0404
O=C(O)c1cccc(C(=O)O)n1,blaNDM-1,enzyme activity,inhibitor,fluorescence,,,4.26
CC[C@H](C)[C@H](NC(=O)[C@H](CCCNC(=N)N)NC(=O)[C@@H]1CCCN1C(=O)[C@H](C)N)C(=O)N[C@H](C(=O)N[C@@H](Cc1ccccc1)C(=O)NCC(=O)NCC(=O)N1CCC[C@H]1C(=O)O)[C@@H](C)O,"HLA class I histocompatibility antigen, B alpha chain",ligand displacement,,radioligand,,,0.059
c1ccc(CNCc2ccccn2)nc1,blaNDM-1,enzyme activity,inhibitor,fluorescence,,,2.6
CC(C)[C@H](NC(=O)[C@@H](NC(=O)[C@H](CCC(=O)O)NC(=O)[C@@H](NC(=O)[C@H](Cc1ccccc1)NC(=O)[C@H](C)NC(=O)[C@H](CO)NC(=O)[C@@H](NC(=O)[C@@H](N)CO)[C@@H](C)O)C(C)C)[C@@H](C)O)C(=O)O,"HLA class I histocompatibility antigen, B alpha chain",ligand displacement,,radioligand,,,8.86
COc1ncccc1-c1cnn2ccc(N3CCN(C(=O)OC(C)C)CC3)nc12,"BMP-2-inducible protein kinase (BMP2K, Homo sapiens, UniProt Q9NSY1)",enzyme activity,inhibitor,,,,0.014
CN1CCN(CC/C=C2/c3ccccc3Sc3ccc(S(=O)(=O)N(C)C)cc32)CC1,"5-hydroxytryptamine receptor 2C (HTR2C, Homo sapiens, UniProt P28335)",ligand displacement,,radioligand,,,2.8
O=C(O)c1ccccn1,blaNDM-1,enzyme activity,inhibitor,fluorescence,,,84
CCCCCNC(=N)N/N=C/c1c[nH]c2ccc(OC)cc12,HTR2B,ligand displacement,,radioligand,,,0.008
CSCC[C@H](NC(=O)[C@@H](NC(=O)[C@@H](NC(=O)[C@H](CC(C)C)NC(=O)[C@H](CC(N)=O)NC(=O)[C@H](CC(N)=O)NC(=O)[C@@H](NC(=O)[C@H](C)NC(=O)[C@@H](N)CC(C)C)[C@@H](C)O)C(C)C)C(C)C)C(=O)O,"HLA class I histocompatibility antigen, B alpha chain",ligand displacement,,radioligand,,,0.055
